The source made the active and inactive calls. The rule behind the calls is not given here.

Assay [1] concerns the target T1, Aurora kinase A (Homo sapiens) (UniProt O14965).
T1 sequence (whole entry): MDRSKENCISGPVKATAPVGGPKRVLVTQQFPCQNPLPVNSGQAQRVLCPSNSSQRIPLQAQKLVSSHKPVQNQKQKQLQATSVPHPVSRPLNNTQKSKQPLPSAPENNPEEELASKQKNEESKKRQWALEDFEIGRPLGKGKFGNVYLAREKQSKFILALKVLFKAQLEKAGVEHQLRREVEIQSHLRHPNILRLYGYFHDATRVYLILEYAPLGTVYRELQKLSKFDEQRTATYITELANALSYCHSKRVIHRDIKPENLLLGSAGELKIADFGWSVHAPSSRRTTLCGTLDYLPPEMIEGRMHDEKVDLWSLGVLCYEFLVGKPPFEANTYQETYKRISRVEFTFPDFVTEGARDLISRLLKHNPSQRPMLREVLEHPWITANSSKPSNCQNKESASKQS
In words: Induction of aurora A degradation in human Kelly cells at 10 to 160 nM after 16 hrs by immunoblot method. The format is cell-based. The essentials:
(§1)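 Kelly and CHLA20 neuroblastoma cells were treated with dose titrations for 16 h, then Aurora A was detected by immunoblot. CHLA20 cells were always co-treated with 125 nM tariquidar, an ABCB1 inhibitor.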
On the technique in general: In western blotting, separated proteins are transferred to a membrane and probed.

Assay [2] is filed under the species Homo sapiens. In words: Antiproliferative activity against human CHLA20 cells after 72 hrs by CellTiter-Glo luminescent cell viability assay. The format is functional, cell-based. Background: ATP-based viability assays read luminescence as a measure of living cells.
Assay [3] addresses T1, Aurora kinase A (Homo sapiens). In words: Induction of aurora A degradation in human CHLA20 cells at 10 to 160 nM after 16 hrs by immunoblot method. The format is cell-based. In short, it runs like this:
as §1

The target of assay [4] is T2, ALK tyrosine kinase receptor (Homo sapiens, UniProt Q9UM73). In words: Induction of ALK degradation in human KARPAS299 cells after 16 hrs by immunoblot method. It is filed as cell-based. The essentials:
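H3122 and Karpas 299 cells were given a dose titration for 16 h. ALK and Aurora A were then read by immunoblot. DC50 was calculated from the titrations, two independent experiments.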
Target sequence in this assay (Q9UM73 whole entry): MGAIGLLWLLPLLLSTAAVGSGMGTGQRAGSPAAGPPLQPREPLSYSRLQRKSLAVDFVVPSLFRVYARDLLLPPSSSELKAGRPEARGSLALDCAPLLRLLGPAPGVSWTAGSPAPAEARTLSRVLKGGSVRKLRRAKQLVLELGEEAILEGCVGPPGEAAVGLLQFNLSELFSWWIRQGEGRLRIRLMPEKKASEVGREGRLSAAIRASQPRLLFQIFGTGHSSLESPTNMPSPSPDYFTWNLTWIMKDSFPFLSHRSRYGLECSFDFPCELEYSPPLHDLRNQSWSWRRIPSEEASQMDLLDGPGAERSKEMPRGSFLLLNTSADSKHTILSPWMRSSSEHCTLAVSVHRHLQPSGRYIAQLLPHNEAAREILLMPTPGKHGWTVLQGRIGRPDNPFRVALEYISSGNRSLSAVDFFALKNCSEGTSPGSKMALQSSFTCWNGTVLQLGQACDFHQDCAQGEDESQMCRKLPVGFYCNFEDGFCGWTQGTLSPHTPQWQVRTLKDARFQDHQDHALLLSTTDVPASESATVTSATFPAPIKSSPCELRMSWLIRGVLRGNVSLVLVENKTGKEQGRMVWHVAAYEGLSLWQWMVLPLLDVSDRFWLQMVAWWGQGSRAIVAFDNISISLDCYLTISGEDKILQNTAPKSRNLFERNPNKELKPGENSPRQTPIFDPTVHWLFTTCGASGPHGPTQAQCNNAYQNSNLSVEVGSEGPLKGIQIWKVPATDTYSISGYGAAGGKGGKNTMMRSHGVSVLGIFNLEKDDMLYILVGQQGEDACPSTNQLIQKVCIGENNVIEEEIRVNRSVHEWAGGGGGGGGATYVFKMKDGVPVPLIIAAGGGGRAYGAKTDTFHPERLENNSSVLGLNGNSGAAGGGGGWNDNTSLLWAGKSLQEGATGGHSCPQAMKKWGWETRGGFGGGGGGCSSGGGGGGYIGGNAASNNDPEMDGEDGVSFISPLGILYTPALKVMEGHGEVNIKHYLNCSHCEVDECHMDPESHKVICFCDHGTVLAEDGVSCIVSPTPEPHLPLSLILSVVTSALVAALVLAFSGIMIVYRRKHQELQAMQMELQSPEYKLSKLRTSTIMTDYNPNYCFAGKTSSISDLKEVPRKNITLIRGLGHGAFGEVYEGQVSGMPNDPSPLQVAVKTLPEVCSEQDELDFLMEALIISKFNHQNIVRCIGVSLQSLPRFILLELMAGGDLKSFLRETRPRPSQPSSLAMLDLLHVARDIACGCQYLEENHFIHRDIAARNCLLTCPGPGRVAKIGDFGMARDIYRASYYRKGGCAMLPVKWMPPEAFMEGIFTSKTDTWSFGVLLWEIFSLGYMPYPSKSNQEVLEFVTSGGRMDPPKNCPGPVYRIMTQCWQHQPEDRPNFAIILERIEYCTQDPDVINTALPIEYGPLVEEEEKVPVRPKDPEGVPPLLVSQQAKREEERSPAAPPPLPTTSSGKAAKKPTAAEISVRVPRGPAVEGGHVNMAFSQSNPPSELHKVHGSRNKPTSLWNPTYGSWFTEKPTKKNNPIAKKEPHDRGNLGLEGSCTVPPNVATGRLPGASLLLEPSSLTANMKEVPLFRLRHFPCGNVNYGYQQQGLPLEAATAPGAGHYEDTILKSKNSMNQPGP

The target in assay [5] is T1, Aurora kinase A (Homo sapiens). The experiment in a line: Induction of aurora A degradation in human KARPAS299 cells at 0.01 to 1 uM after 16 hrs by immunoblot method. It is filed as cell-based. In short, it runs like this: (§2)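 H3122 (EML4-ALK NSCLC) and Karpas 299 (NPM-ALK ALCL) cells were exposed to dose titrations for 16 h. ALK and Aurora A levels were then assessed by immunoblot.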

Assay [6] has the same target. In words: Induction of aurora A degradation in human NCI-H3122 cells at 0.01 to 1 uM after 16 hrs by immunoblot method. The format is cell-based. The essentials:
as §2

Assay [7] has as its target Signal transducer and activator of transcription 3 (Homo sapiens) (UniProt P40763). The experiment in a line: Inhibition of STAT3 phosphorylation at Y705 in human Kelly cells at 250 nM after 6 to 48 hrs by immunoblot method. It is filed as cell-based.
Assay [8] has as its target T2, ALK tyrosine kinase receptor. In words: Induction of ALK degradation in human CHLA20 cells assessed as decrease in ALK phosphorylation at Y1507 at 250 nM after 6 to 48 hrs in presence of ABCB1 inhibitor tariquidar by immunoblot method. The format is cell-based.
Target sequence in this assay (Q9UM73 19-1620 limits assumed): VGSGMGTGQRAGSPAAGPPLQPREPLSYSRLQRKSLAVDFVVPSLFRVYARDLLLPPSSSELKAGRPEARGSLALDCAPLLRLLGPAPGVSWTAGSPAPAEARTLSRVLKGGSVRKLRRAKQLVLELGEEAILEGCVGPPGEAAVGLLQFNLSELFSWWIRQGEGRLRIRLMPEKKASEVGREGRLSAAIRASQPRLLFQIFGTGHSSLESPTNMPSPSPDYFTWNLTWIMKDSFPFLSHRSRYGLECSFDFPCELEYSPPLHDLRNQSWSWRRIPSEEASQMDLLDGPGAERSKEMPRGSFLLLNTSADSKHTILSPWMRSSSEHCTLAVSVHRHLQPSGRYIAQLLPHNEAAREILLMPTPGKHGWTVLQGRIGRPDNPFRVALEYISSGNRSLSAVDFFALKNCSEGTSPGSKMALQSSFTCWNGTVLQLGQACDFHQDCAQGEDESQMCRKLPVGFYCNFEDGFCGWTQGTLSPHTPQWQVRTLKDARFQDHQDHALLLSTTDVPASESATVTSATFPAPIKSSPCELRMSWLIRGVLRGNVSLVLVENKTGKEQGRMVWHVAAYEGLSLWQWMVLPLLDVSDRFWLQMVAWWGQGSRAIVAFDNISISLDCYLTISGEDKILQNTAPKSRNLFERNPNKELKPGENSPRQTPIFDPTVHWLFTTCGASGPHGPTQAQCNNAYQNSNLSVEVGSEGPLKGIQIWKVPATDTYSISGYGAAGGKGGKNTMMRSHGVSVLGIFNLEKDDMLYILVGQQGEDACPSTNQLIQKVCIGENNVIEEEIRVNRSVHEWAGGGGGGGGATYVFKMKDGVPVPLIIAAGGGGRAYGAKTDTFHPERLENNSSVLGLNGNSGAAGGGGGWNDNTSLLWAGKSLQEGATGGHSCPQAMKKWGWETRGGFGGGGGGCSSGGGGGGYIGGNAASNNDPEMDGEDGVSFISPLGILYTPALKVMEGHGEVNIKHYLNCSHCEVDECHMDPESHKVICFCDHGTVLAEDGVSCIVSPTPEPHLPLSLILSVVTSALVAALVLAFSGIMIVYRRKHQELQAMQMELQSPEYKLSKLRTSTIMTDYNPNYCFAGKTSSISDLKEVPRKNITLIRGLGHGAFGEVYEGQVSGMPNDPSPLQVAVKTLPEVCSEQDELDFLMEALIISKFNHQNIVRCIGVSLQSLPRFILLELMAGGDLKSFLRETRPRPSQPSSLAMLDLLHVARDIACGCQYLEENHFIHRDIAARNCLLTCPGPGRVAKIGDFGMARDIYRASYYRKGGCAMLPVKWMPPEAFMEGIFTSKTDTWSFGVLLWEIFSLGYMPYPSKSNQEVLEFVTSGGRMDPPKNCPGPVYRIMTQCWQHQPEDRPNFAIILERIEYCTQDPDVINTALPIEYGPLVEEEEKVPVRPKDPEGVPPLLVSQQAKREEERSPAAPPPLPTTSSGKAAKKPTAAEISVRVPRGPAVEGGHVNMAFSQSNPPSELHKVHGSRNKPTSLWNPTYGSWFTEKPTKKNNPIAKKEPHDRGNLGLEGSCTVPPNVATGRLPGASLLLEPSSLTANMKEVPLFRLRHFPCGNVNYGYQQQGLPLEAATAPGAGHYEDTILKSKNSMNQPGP
Assay [9] shares this target. The experiment in a line: Induction of ALK degradation in human Kelly cells assessed as decrease in ALK phosphorylation at Y1507 at 250 nM after 6 to 48 hrs by immunoblot method. The format is cell-based.
Target sequence in this assay (Q9UM73 19-1620 limits assumed): as above
Assay [10] concerns the target Signal transducer and activator of transcription 3 (Homo sapiens) (UniProt P40763). The experiment in a line: Inhibition of STAT3 phosphorylation at Y705 in human CHLA20 cells at 250 nM after 6 to 48 hrs in presence of ABCB1 inhibitor tariquidar by immunoblot method. It is filed as cell-based.

Signal transducer and activator of transcription 3 (Homo sapiens), sequence (P40763 whole entry): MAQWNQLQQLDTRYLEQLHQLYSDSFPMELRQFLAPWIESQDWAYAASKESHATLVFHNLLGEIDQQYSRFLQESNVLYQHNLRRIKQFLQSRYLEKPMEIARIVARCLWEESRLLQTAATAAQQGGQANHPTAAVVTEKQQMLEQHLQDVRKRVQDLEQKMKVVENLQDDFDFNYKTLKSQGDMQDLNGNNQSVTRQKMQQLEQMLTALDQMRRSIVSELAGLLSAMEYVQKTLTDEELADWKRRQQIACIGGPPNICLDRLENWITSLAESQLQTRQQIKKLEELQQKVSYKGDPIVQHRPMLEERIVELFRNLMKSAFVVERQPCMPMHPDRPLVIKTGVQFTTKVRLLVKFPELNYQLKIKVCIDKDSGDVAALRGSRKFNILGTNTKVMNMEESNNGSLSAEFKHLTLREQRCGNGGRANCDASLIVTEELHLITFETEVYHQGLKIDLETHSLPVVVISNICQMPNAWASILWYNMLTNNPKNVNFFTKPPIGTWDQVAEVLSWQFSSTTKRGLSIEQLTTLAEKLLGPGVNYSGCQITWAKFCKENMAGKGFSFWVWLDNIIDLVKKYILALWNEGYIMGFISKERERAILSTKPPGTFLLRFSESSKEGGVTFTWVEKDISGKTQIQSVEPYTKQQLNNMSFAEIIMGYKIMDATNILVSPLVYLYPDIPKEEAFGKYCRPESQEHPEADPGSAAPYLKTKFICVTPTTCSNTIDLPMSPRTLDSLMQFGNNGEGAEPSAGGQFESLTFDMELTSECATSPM

For `COc1cc(N2CCN(CCOCCOCCNC(=O)CNc3cccc4c3C(=O)N(C3CCC(=O)NC3=O)C4=O)CC2)ccc1Nc1ncc(Cl)c(Nc2ccccc2S(=O)(=O)C(C)C)n1` (configuration not stated), the result in assay [1], in assay [3], in assay [5] and in assay [6] was Active. Further, in [2], the result was inactive. The compound also showed a DC50 in [4] of 180 nM.
On to `Cc1cc(Nc2ncc(Cl)c(Nc3ccccc3S(=O)(=O)C(C)C)n2)c(OC(C)C)cc1C1CCN(CCOCCOCCNC(=O)CNc2cccc3c2C(=O)N(C2CCC(=O)NC2=O)C3=O)CC1` (configuration not stated), for which, in assay [2], the outcome was inactive. In addition, the inhibition entry in assay [7] and in [10] was “Active” each time. In addition, the outcome in [8] and in assay [9] was Active. Also, the DC50 in assay [4] amounted to 40 nM.

Usually DC50 stands for the concentration giving 50% degradation.

Values taken from ChEMBL document CHEMBL4177764 (J Med Chem, 2018).
